hERG rescue = shields human hERG channel from block by proarrhythmic agents; Q12809; CHO-hERG, FluxOR thallium flux, dofetilide IC70 present; activation (rescue from dofetilide block), less the hit threshold, % at 10 µM; 0.51% of 310,000 active;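 active means activation above the mean of controls blocked by dofetilide plus 5 SD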;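 further: thallium influx through hERG after potassium depolarization seen as dye fluorescence rise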
KCNK9 inh = human KCNK9 channel inhibition. 1.2% of 310,000 active. Q9NPC2. B-score at 10 µM. HEK293 KCNK9, FluxOR thallium flux fluorescence; active compounds read low;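 active means ratio B-score over 3 SD below the library mean, with starting fluorescence within 5 SD of its mean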;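 further: negative B-score means less thallium flux so channel inhibition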
Target sequence (Q9NPC2 whole entry, looked up): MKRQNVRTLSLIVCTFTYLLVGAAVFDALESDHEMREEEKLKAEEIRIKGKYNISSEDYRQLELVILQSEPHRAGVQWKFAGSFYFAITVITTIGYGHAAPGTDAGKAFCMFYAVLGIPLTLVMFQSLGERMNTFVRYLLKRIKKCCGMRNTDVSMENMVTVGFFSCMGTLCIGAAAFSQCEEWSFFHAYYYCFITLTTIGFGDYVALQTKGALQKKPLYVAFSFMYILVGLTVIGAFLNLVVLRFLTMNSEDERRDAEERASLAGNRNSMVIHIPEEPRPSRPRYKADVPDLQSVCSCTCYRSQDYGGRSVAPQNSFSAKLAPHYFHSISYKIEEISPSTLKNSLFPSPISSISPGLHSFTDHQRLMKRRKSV
KCNQ1 act = potentiates or activates the human KCNQ1 potassium channel. P51787. CHO-K1 KCNQ1, thallium flux FluxOR fluorescence; active compounds read high. B-score at 10 µM. 0.35% of 310,000 active;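 active means fluorescence ratio B-score, a plate-corrected score, at least three library SD, with initial intensity B-score within 5 SD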
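System: CHO-K1 cells stably expressing KCNQ1 / Medium: assay buffer for compound exposure, DMSO matched across wells / Reagent: thallium- and potassium-containing depolarizing buffer / Compound: one concentration, matched DMSO / Incubation: 20 min compound pretreatment at room temperature / Measured by: kinetic FluxOR fluorescence, 10 s baseline plus 110 s post-stimulus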
KCNK3 inh = human KCNK3 channel inhibition, primary screen; O14649; CHO-KCNK3 thallium flux, FluxOR fluorescence; active compounds read low; B-score at 10 µM; 0.84% of 340,000 active; AID 602410;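 active means B-score under library mean minus 4 SD, starting fluorescence ratio at most library mean plus 5 SD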;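 further: more negative B-score means stronger inhibition of thallium flux through KCNK3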
Target sequence (O14649 whole entry, looked up): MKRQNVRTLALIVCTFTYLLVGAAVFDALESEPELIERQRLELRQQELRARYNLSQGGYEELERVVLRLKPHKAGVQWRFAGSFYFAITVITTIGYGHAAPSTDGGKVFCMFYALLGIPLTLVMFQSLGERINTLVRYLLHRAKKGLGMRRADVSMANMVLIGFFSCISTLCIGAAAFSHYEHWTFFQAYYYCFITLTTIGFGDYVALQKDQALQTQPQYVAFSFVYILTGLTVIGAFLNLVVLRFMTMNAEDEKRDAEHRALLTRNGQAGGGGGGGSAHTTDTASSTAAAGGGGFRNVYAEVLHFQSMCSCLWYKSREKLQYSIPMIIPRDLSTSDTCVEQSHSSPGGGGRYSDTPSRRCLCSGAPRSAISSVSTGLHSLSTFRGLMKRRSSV
KCNQ1 block = blocks the human KCNQ1 potassium channel. P51787. CHO-K1 KCNQ1, FluxOR thallium flux fluorescence; active compounds read high. B-score at 10 µM. 1.3% of 310,000 active. AID 2642;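 active means compounds whose thallium flux B-score, printed positive for inhibition, exceeds three library SD while starting fluorescence stays within three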;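 further: channel opened by potassium depolarization with thallium stimulus after 20 min compound exposure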
Kir21 inh = blocks the mouse Kir2.1 inward-rectifier potassium channel | 0.85% of 310,000 active | P35561 | HEK293-Kir2.1, FluxOR thallium flux fluorescence; active compounds read low | B-score at 10 µM;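 active means fluorescence ratio B-score at or below minus 3 SD of library scores, with starting-brightness B-score within 2 SD, cut at about -4.2 in these data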;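 further: channel flux triggered by added potassium and thallium sulfate stimulus; B-score of peak minus minimum fluorescence over baseline after thallium stimulus; more negative B-score means stronger Kir2.1 block with less thallium influx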
KCNK3 inh conf = human KCNK3 channel inhibition, confirmation assay | shares compounds with KCNK3 inh | CHO-KCNK3 thallium flux, FluxOR fluorescence; 0% buffer, 100% carvedilol maximal block | ratio percent of control, % at 10 µM | 99% of 2,400 active | AID 651638;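 active means ratio percent of control, averaged over triplicates, above buffer control mean plus 5 SD, cut at about 64% in these data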;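 further: ratio is the fluorescence rise from min to max over baseline after thallium stimulus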
KCNK3 noninduced = counter-screen for KCNK3 inhibitors: effect in non-induced cells; shares compounds with KCNK3 inh; non-induced KCNK3 parental cells, FluxOR thallium flux; active compounds read low; thallium flux ratio (lower = more inhibition) at 10 µM; 40% of 2,400 active; AID 651747;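 active means thallium flux ratio, averaged over three wells, more than 5 SD below the buffer control mean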;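 further: host cells are CHO cells without KCNK3 induction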
Large screens that a line does not name were inactive (follow-up assays come after a bar, where shown). Most compounds without a hit are left out; they make up all but 3.7% or so of the library.

CCCN1CCc2c(sc(NC(=O)c3ccc(S(=O)(=O)N4CCN(C(=O)OCC)CC4)cc3)c2C(N)=O)C1	KCNK3 inh -11.3, KCNQ1 block 6 | KCNK3 inh conf 125.0 | KCNK3 noninduced 0.0933
CCC(C)C(NS(=O)(=O)c1ccc(C)cc1)C(=O)O (stereo not drawn)	none
CC(C)[C@H](NS(=O)(=O)c1cccc(Cl)c1)C(=O)OCC(=O)NC(=O)CN1CCCC1=O	none (no result: hERG rescue, KCNK9 inh, KCNQ1 act, KCNQ1 block, Kir21 inh)
COc1cc2ccccc2cc1C(=O)Nc1nccs1	KCNK3 inh -9.6 | KCNK3 inh conf 94 | KCNK3 noninduced inactive
Cc1cc([N+](=O)[O-])cc(/C=N/n2c(C)nc3ccccc3c2=O)c1O	none
Cc1ccccc1NC(C)C(=O)N/N=C/c1ccccc1OCc1cccc(Br)c1 (stereo not drawn)	KCNK3 inh -11 | KCNK3 inh conf 92 | KCNK3 noninduced 0.16
CN(C(=O)COC(=O)/C=C/c1ccc2ccccc2n1)c1c(N)n(Cc2ccccc2)c(=O)[nH]c1=O	none (no result: hERG rescue, KCNK9 inh, KCNQ1 act, KCNQ1 block, Kir21 inh)
CCOc1ccccc1CN1C(=O)C2(OCCO2)c2ccccc21	KCNK3 inh -9.67 | KCNK3 inh conf 108.3 | KCNK3 noninduced inactive
CC1CCN(c2ccc3nnc(CCC(=O)N4CCN(c5ccccc5F)CC4)n3n2)CC1	none
C/C(=N\Nc1ccc(Cl)c(C(=O)O)c1)c1ccccn1	none
Cc1cccc2c(=O)c(Br)c(C)n(Cc3ccccc3)c12	KCNK9 inh -7.8, KCNK3 inh -8.91 | KCNK3 inh conf 105.3 | KCNK3 noninduced inactive
N#Cc1cccc(C(c2nnnn2C2CCCC2)N2CCCCCC2)c1 (stereo not drawn)	KCNK9 inh -7.17, KCNK3 inh -14.9 | KCNK3 inh conf 93.3 | KCNK3 noninduced inactive
COCCNC(=O)c1cc(-c2ccccc2)nn1CC1CC(c2cccc([N+](=O)[O-])c2)=NO1 (stereo not drawn)	none
COc1ccc(CN2CCN(CCc3ccccc3)C(CCO)C2)c(Cl)c1OC (stereo not drawn)	KCNK3 inh -9.87 | KCNK3 inh conf 85.3 | KCNK3 noninduced inactive
O=S(=O)(c1ccccc1)N1CCN(c2ccnc3cc(Cl)ccc23)CC1	KCNK3 inh -9.3 | KCNK3 inh conf 98 | KCNK3 noninduced inactive
O=C1C(Cl)=C(NCCc2ccccc2)C(=O)c2ccccc21	KCNK3 inh -14 (no result: hERG rescue, KCNK9 inh, KCNQ1 act, KCNQ1 block, Kir21 inh) | KCNK3 inh conf 161 | KCNK3 noninduced 0.065
COc1cccc(-c2nc(C(=O)NCC3CCCO3)cc3c2[nH]c2ccccc23)c1 (stereo not drawn)	KCNK9 inh -6.8, KCNK3 inh -11 | KCNK3 inh conf 64 | KCNK3 noninduced 0.15
Clc1cccc(-c2nc(NCCCN3CCOCC3)c3ccccc3n2)c1	KCNK3 inh -9.37 | KCNK3 inh conf 90.7 | KCNK3 noninduced 0.152
Cc1sc2ncnc(N3CCC(C(=O)Oc4cccc(Cl)c4Cl)CC3)c2c1C	KCNK9 inh -8.09, KCNK3 inh -9.14 | KCNK3 inh conf 96.3 | KCNK3 noninduced inactive
CC(C)NC(=O)Nc1cccc2c1O[C@H](CN(C)C(=O)NC1CCCCC1)[C@H](C)CN([C@H](C)CO)C2=O	none (no result: hERG rescue, KCNK9 inh, KCNQ1 act, KCNQ1 block, Kir21 inh)
COCCOc1ccc(C(F)(F)F)cc1NC(=O)CN1C(=O)NC2(CCc3ccccc32)C1=O (stereo not drawn)	none
O=C(COC(=O)c1ncc(Cl)c(Cl)c1Cl)NC1CCCCCC1	none
C=CS(=O)(=O)c1sc(Cl)c(N2CCOCC2)c1[N+](=O)[O-]	KCNQ1 act 11, KCNK3 inh -8.98, Kir21 inh -9.46 | KCNK3 inh conf 125.3 | KCNK3 noninduced 0.122
CN(Cc1ccno1)Cc1cn(C)nc1-c1ccc(Oc2ccccc2)cc1	KCNK3 inh -10 | KCNK3 inh conf 91 | KCNK3 noninduced inactive
Cc1c(C(=O)Nc2ccc(Cl)cc2)c2ccccn2c1CCc1ccncc1	KCNK3 inh -9.7 | KCNK3 inh conf 109 | KCNK3 noninduced 0.14
Oc1cccc(Nc2nc(O)c(/C=C3\C=Nc4ccccc43)s2)c1	KCNK3 inh -14.8 (no result: hERG rescue, KCNK9 inh, KCNQ1 act, KCNQ1 block, Kir21 inh) | KCNK3 inh conf 148.3 | KCNK3 noninduced 0.0827
CCS(=O)(=O)N1CCN(c2ccc(Cl)cc2[N+](=O)[O-])CC1	none
Oc1c(Cl)cc(Cl)cc1/C=N/Nc1ncc(Br)cn1	none
CC(=O)N1CCN(c2ccccc2NC(=O)COc2ccccc2C)CC1	none
CN(C(=O)c1cc2n(n1)C(C(F)(F)F)CC(c1ccco1)N2)c1ccc(OC(F)(F)F)cc1 (stereo not drawn)	none
CC(C)CC(=O)Nc1cccc(-c2nc3ccccc3[nH]2)c1	KCNK3 inh -10.7 | KCNK3 inh conf 124.0 | KCNK3 noninduced 0.119
COc1ccc(-c2[nH]ncc2CN(C)C(C)c2cccs2)c(F)c1 (stereo not drawn)	KCNK3 inh -9.5 | KCNK3 inh conf 101.0 | KCNK3 noninduced inactive
C[C@H]1CN([C@@H](C)CO)C(=O)c2cc(NS(=O)(=O)c3ccc(Cl)cc3)ccc2O[C@@H]1CN(C)CC1CCCCC1	KCNK3 inh -13 (no result: hERG rescue, KCNK9 inh, KCNQ1 act, KCNQ1 block, Kir21 inh) | KCNK3 inh conf 93 | KCNK3 noninduced inactive
Cc1cccc(C(=O)Nc2cccc3cccnc23)c1	none
CC1Cc2ccccc2N1Cc1ccc([N+](=O)[O-])cc1 (stereo not drawn)	none
OC1CCCN(c2c3c(nc4cc(-c5cccc(Cl)c5)nn24)CCC3)C1 (stereo not drawn)	KCNK3 inh -10.5 | KCNK3 inh conf 92.7 | KCNK3 noninduced inactive
COc1cc2nc(Nc3ccc(C)c(C)c3)nc(N)c2cc1OC	KCNK3 inh -9.3, Kir21 inh -4.7 | KCNK3 inh conf 114 | KCNK3 noninduced inactive
Fc1ccc(C(c2nnnn2C2CCCC2)N(Cc2ccco2)CC2CCCO2)cc1 (stereo not drawn)	none
CCCC(=O)Oc1c(S(=O)(=O)c2ccc(C)cc2)c(C)nn1C(C)(C)C	KCNK3 inh -8.8 | KCNK3 inh conf 90 | KCNK3 noninduced inactive
Cc1ccc(C(=O)OCCOc2cccc(Cl)c2)cc1S(=O)(=O)N1CCOCC1	KCNK3 inh -11.8 | KCNK3 inh conf 93.7 | KCNK3 noninduced 0.148
Cc1cc(C)cc(NC(=O)c2cccc3c2C(=O)N(C2CCCCC2)C3)c1	KCNK3 inh -9.34 | KCNK3 inh conf 107.3 | KCNK3 noninduced inactive
Cc1ccc(C(=O)C(C)OC(=O)Cn2c(C)csc2=O)cc1 (stereo not drawn)	none
COc1cc2cnc(CCO[C@H]3CCCCO3)cc2cc1OC	none (no result: hERG rescue, KCNK9 inh, KCNQ1 act, KCNQ1 block, Kir21 inh)
O=C(Cc1ccc(Cl)cc1)NNC(=S)NC(=O)c1cccs1	none
COc1cccc2c1OC[C@@H](CO)[C@H]2N(C)C(=O)Nc1ccccc1	none
CCC(C(=O)O/N=C(\N)c1ccc(Cl)cc1)c1ccccc1 (stereo not drawn)	KCNK9 inh -6.63, KCNK3 inh -10.2 | KCNK3 inh conf 108.0 | KCNK3 noninduced inactive

Source: PubChem (Johns Hopkins Ion Channel Center)
